≈ marks a conversion by molar mass, not a printed value.
How the values were obtained:
Type in all cases: functional
Streptococcus pneumoniae [1] = test: Antimicrobial activity against erythromycin-susceptible Streptococcus pneumoniae ATCC 49619 incubated in CAMHB medium for 20 to 24 hrs by two-fold microbroth dilution method
Streptococcus pneumoniae [2] = test: Antimicrobial activity against mef-encoded erythromycin resistant Streptococcus pneumoniae PU09 incubated in CAMHB medium for 20 to 24 hrs by two-fold microbroth dilution method
Streptococcus pyogenes [3] = test: Ratio of MBC to MIC for inducibly erythromycin resistant Streptococcus pyogenes 01-968 expressing i-ermA
Moraxella catarrhalis [4] = test: Bactericidal activity against erythromycin-susceptible Moraxella catarrhalis 13L332 assessed as reduction in colony formation incubated in CAMHB medium for 20 hrs followed by 24 hrs subculturing in the medium without test compound
Staphylococcus aureus [5] = test: Bactericidal activity against constitutively erythromycin resistant and methicillin-resistant Staphylococcus aureus PU20 expressing c-ermC assessed as reduction in colony formation incubated in CAMHB medium for 20 hrs followed by 24 hrs subculturing in the medium without test compound
Streptococcus pyogenes [6] = test: Bactericidal activity against inducibly erythromycin resistant Streptococcus pyogenes 01-968 expressing i-ermA assessed as reduction in colony formation incubated in CAMHB medium for 20 to 24 hrs followed by 24 hrs subculturing in the medium without test compound
Streptococcus pyogenes [7] = test: Antimicrobial activity against inducibly erythromycin resistant Streptococcus pyogenes 01-968 expressing i-ermA incubated in CAMHB medium for 20 to 24 hrs by two-fold microbroth dilution method
Staphylococcus aureus [8] = test: Antimicrobial activity against constitutively erythromycin resistant and methicillin resistant Staphylococcus aureus PU20 expressing c-ermC incubated in CAMHB medium for 20 hrs by two-fold microbroth dilution method; details: PU20, 20 h
In short: (§1)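 Purified fresh Staphylococcus isolate at about 5×10^5 CFU/ml final in CAMHB, 35 °C for 20 h. Each run included ATCC strains and reference antibiotics as QC, plus an antibiotic-free growth control.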

Streptococcus pneumoniae [9] = test: Bactericidal activity against mef-encoded erythromycin resistant Streptococcus pneumoniae PU09 assessed as reduction in colony formation incubated in CAMHB medium for 20 to 24 hrs followed by 24 hrs subculturing in the medium without test compound
Moraxella catarrhalis [10] = test: Antimicrobial activity against erythromycin-susceptible Moraxella catarrhalis 13L332 incubated in CAMHB medium for 20 hrs by two-fold microbroth dilution method; details: 13L332, 20 h
In short: (§2)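 Clinical isolates and ATCC strains, purified by plate activation and used fresh; inoculum about 5×10^5 CFU/ml final. Grown in CAMHB at 35 °C for 20 h.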

Moraxella catarrhalis [11] = test: Ratio of MBC to MIC for erythromycin-susceptible Moraxella catarrhalis 13L332
Streptococcus pneumoniae [12] = test: Ratio of MBC to MIC for erythromycin-susceptible Streptococcus pneumoniae ATCC 49619
Streptococcus pneumoniae [13] = test: Bactericidal activity against erythromycin-susceptible Streptococcus pneumoniae ATCC 49619 assessed as reduction in colony formation incubated in CAMHB medium for 20 to 24 hrs followed by 24 hrs subculturing in the medium without test compound
Staphylococcus aureus [14] = test: Bactericidal activity against inducibly erythromycin-resistant and methicillin resistant Staphylococcus aureus PU32 expressing i-ermA assessed as reduction in colony formation incubated in CAMHB medium for 20 hrs followed by 24 hrs subculturing in the medium without test compound
Staphylococcus aureus [15] = test: Antimicrobial activity against inducibly erythromycin-resistant and methicillin resistant Staphylococcus aureus PU32 expressing i-ermA incubated in CAMHB medium for 20 hrs by two-fold microbroth dilution method; details: PU32, 20 h; in short: as §1
Haemophilus influenzae [16] = test: Antimicrobial activity against azithromycin-susceptible Haemophilus influenzae ATCC 49247 incubated in HTM broth medium for 20 to 24 hrs by two-fold microbroth dilution method
Haemophilus influenzae [17] = test: Ratio of MBC to MIC for azithromycin-susceptible Haemophilus influenzae ATCC 49247
Streptococcus pneumoniae [18] = test: Ratio of MBC to MIC for mef-encoded erythromycin resistant Streptococcus pneumoniae PU09
Staphylococcus aureus [19] = test: Ratio of MBC to MIC for inducibly erythromycin-resistant and methicillin resistant Staphylococcus aureus PU32 expressing i-ermA
Haemophilus influenzae [20] = test: Bactericidal activity against azithromycin-susceptible Haemophilus influenzae ATCC 49247 assessed as reduction in colony formation incubated in HTM broth medium for 20 to 24 hrs followed by 24 hrs subculturing in the medium without test compound
[21] = tested on: Staphylococcus epidermidis; test: Antimicrobial activity against Staphylococcus epidermidis E1 incubated in CAMHB medium for 20 hrs by two-fold microbroth dilution method; details: E1, 20 h; in short: as §2
Streptococcus pyogenes [22] = test: Antimicrobial activity against constitutively erythromycin resistant Streptococcus pyogenes A2 expressing c-erm incubated in CAMHB medium for 20 to 24 hrs by two-fold microbroth dilution method
In short: (§3)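 Purified fresh Streptococcus isolate at about 5×10^5 CFU/ml final in CAMHB with 5% horse serum, 35 °C for 20–24 h. […] Each run included ATCC strains and reference antibiotics as QC, plus an antibiotic-free growth control.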

Streptococcus pneumoniae [23] = test: Antimicrobial activity against constitutively erythromycin resistant Streptococcus pneumoniae PU27 expressing c-erm incubated in CAMHB medium for 20 to 24 hrs by two-fold microbroth dilution method; in short: as §3
Staphylococcus aureus [24] = test: Antimicrobial activity against inducibly erythromycin-resistant Staphylococcus aureus PU32 expressing i-ermA incubated in CAMHB medium for 20 hrs by two-fold microbroth dilution method; details: PU32, 20 h
In short: (§4)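 Purified fresh Staphylococcus isolate at about 5×10^5 CFU/ml final in CAMHB, 35 °C for 20 h. […] Each run included ATCC strains and reference antibiotics as QC, plus an antibiotic-free growth control.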

Staphylococcus aureus [25] = test: Antimicrobial activity against erythromycin-susceptible Staphylococcus aureus ATCC 29213 incubated in CAMHB medium for 20 hrs by two-fold microbroth dilution method; details: ATCC 29213, 20 h; in short: as §2
Staphylococcus aureus [26] = test: Antimicrobial activity against inducibly erythromycin resistant Staphylococcus aureus PU64 expressing i-ermA incubated in CAMHB medium for 20 hrs by two-fold microbroth dilution method; details: PU64, 20 h; in short: as §4
Streptococcus pyogenes [27] = test: Antimicrobial activity against erythromycin-susceptible Streptococcus pyogenes A3 incubated in CAMHB medium for 20 to 24 hrs by two-fold microbroth dilution method
Staphylococcus aureus [28] = test: Antimicrobial activity against constitutively erythromycin resistant Staphylococcus aureus PU20 expressing c-ermC incubated in CAMHB medium for 20 hrs by two-fold microbroth dilution method; details: PU20, 20 h; in short: as §4

SMILES	MIC (Streptococcus pneumoniae [1])	MIC (Streptococcus pneumoniae [2])	Ratio (Streptococcus pyogenes [3])	MBC (Moraxella catarrhalis [4])	MBC (Staphylococcus aureus [5])	MBC (Streptococcus pyogenes [6])	MIC (Streptococcus pyogenes [7])	MIC (Staphylococcus aureus [8])	MBC (Streptococcus pneumoniae [9])	MIC (Moraxella catarrhalis [10])	Ratio (Moraxella catarrhalis [11])	Ratio (Streptococcus pneumoniae [12])	MBC (Streptococcus pneumoniae [13])	MBC (Staphylococcus aureus [14])	MIC (Staphylococcus aureus [15])	MIC (Haemophilus influenzae [16])	Ratio (Haemophilus influenzae [17])	Ratio (Streptococcus pneumoniae [18])	Ratio (Staphylococcus aureus [19])	MBC (Haemophilus influenzae [20])	also measured
CC[C@H]1OC(=O)[C@H](C)[C@@H](OCC#Cc2cncc(NC(=O)c3ccccn3)c2)[C@H](C)[C@@H](O[C@@H]2O[C@H](C)C[C@H](N(C)C)[C@H]2O)[C@](C)(OC)C[C@@H](C)/C(=N\OC)[C@H](C)[C@H]2OC(=O)O[C@@]21C	4 µg/mL (≈ 4.55 µM)	4 µg/mL (≈ 4.55 µM)	2	16 µg/mL (≈ 18.2 µM)	> 256 µg/mL	32 µg/mL (≈ 36.4 µM)	16 µg/mL (≈ 18.2 µM)	256 µg/mL (≈ 291 µM)	16 µg/mL (≈ 18.2 µM)	8 µg/mL (≈ 9.09 µM)	2	4	16 µg/mL (≈ 18.2 µM)	> 256 µg/mL	> 256 µg/mL	–	–	–	–	–	–
CC[C@H]1OC(=O)[C@H](C)[C@@H](OC(=O)CCNCC#Cc2cccnc2)[C@H](C)[C@@H](O[C@@H]2O[C@H](C)C[C@H](N(C)C)[C@H]2O)[C@](C)(OC)C[C@@H](C)/C(=N\OC)[C@H](C)[C@H]2OC(=O)O[C@@]21C	1 µg/mL (≈ 1.2 µM)	8 µg/mL (≈ 9.63 µM)	>8	–	> 256 µg/mL	> 64 µg/mL	8 µg/mL (≈ 9.63 µM)	256 µg/mL (≈ 308 µM)	16 µg/mL (≈ 19.3 µM)	–	–	4	4 µg/mL (≈ 4.81 µM)	> 256 µg/mL	64 µg/mL (≈ 77 µM)	256 µg/mL (≈ 308 µM)	1	2	>4	256 µg/mL (≈ 308 µM)	–
CC[C@H]1OC(=O)[C@H](C)[C@@H](OC(=O)NCCCCc2cccnc2)[C@H](C)[C@@H](O[C@@H]2O[C@H](C)C[C@H](N(C)C)[C@H]2O)[C@](C)(OC)C[C@@H](C)/C(=N\OC)[C@H](C)[C@H]2OC(=O)O[C@@]21C	0.5 µg/mL (≈ 0.609 µM)	8 µg/mL (≈ 9.74 µM)	1	–	–	128 µg/mL (≈ 156 µM)	128 µg/mL (≈ 156 µM)	> 256 µg/mL	8 µg/mL (≈ 9.74 µM)	–	–	4	2 µg/mL (≈ 2.44 µM)	> 256 µg/mL	32 µg/mL (≈ 39 µM)	256 µg/mL (≈ 312 µM)	1	1	>8	256 µg/mL (≈ 312 µM)	–
CC[C@H]1OC(=O)[C@H](C)[C@@H](OCC#Cc2ccc(NC(=O)c3ccccn3)nc2)[C@H](C)[C@@H](O[C@@H]2O[C@H](C)C[C@H](N(C)C)[C@H]2O)[C@](C)(OC)C[C@@H](C)/C(=N\OC)[C@H](C)[C@H]2OC(=O)O[C@@]21C	4 µg/mL (≈ 4.55 µM)	4 µg/mL (≈ 4.55 µM)	1	8 µg/mL (≈ 9.09 µM)	> 256 µg/mL	16 µg/mL (≈ 18.2 µM)	16 µg/mL (≈ 18.2 µM)	128 µg/mL (≈ 145 µM)	16 µg/mL (≈ 18.2 µM)	8 µg/mL (≈ 9.09 µM)	1	4	16 µg/mL (≈ 18.2 µM)	> 256 µg/mL	> 256 µg/mL	–	–	–	–	–	–
C=CCO/N=C1\[C@H](C)C[C@@](C)(OC)[C@H](O[C@@H]2O[C@H](C)C[C@H](N(C)C)[C@H]2O)[C@@H](C)[C@H](OCC#Cc2cncc(N)c2)[C@@H](C)C(=O)O[C@H](CC)[C@@]2(C)OC(=O)O[C@@H]2[C@H]1C	4 µg/mL (≈ 4.99 µM)	8 µg/mL (≈ 9.99 µM)	–	–	–	–	–	–	–	–	–	–	–	–	–	–	–	–	–	–	MIC [21]: 256 µg/mL (≈ 320 µM); MIC (Streptococcus pyogenes [22]): 128 µg/mL (≈ 160 µM); MIC (Streptococcus pneumoniae [23]): 128 µg/mL (≈ 160 µM); MIC (Staphylococcus aureus [24]): 256 µg/mL (≈ 320 µM); MIC (Staphylococcus aureus [25]): 64 µg/mL (≈ 79.9 µM); MIC (Staphylococcus aureus [26]): 128 µg/mL (≈ 160 µM); MIC (Streptococcus pyogenes [27]): 4 µg/mL (≈ 4.99 µM); MIC (Staphylococcus aureus [28]): 256 µg/mL (≈ 320 µM)
